This is a sample that favours compounds with a hit; in the whole collection about 1.3% have one here.
TDP2 absorb – TDP2 (human) inhibition, absorbance primary screen | recombinant TDP2, T5PNP hydrolysis, p-nitrophenol absorbance 415 nm | inhibition, % at 12.8 µM | 370,000 tested, 0.34% active | AID 720702;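 active means inhibition above the mean of all tested compounds plus 3 SD, set per campaign, cut at about 25% in these data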;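 further: 0% = DMSO with enzyme and 100% = buffer with substrate but no TDP2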
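Evaluation: % inhibition relative to enzyme-containing and enzyme-free wells. Material: recombinant human TDP2. Benchmarks: enzyme-free and DMSO wells. Timing: enzyme reaction with compound for 2 h at 37 °C. Compound dosing: 12.8 µM only. Measured by: p-Nitrophenol epi absorbance. Reagent: T5PNP substrate at 5 mM, a TopII-DNA adduct mimic. Replication: single well per compound.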
LEDGF integ inh – blocks HIV-1 LEDGF/p75-dependent DNA integration; AID 743269; inhibition, % at 3.7 µM; 370,000 tested, 0.64% active; TR-FRET IN-LEDGF/p75 DNA integration, Eu/Cy5;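 active means inhibition above the screen-wide mean plus 3 SD, cut at about 13% in these data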;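 further: signal is the Cy5 over europium emission ratio at 671 and 618 nm; 0% = plate median of compound wells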
NSD2 inh – inhibitors of human histone methyltransferase NSD2; O96028; NSD2 peptide methylation, AlphaScreen, 120 min; inhibition, % at 12.5 µM; 310,000 tested, 0.54% active; AID 743445; in the data active means inhibition above about 50%
Casp6 inh – inhibitors of human caspase-6. P55212. purified caspase-6, Z-VEID-R110 cleavage fluorescence. inhibition, % at 12.5 µM. 350,000 tested, 0.53% active. AID 686996;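 active means mean inhibition across replicates at least about 35%, with every replicate also reaching that limit, limit read from the data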;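 further: 0% = median of neutral control wells and 100% = no fluorescence left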
UCH37 DUB inh – human UCH37 deubiquitinating enzyme inhibition; Q9Y5K5; purified proteasome/UCH37, Ub-AMC cleavage fluorescence; inhibition, % (no concentration beside the values); 330,000 tested, 0.33% active;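 active means mean inhibition over replicate wells above about 20%, limit read from the data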;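 further: 0% = compound-free wells with enzyme and 100% = wells lacking proteasome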
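Test system – human UCH37 enzyme supplied as purified proteasome complex · Incubation – 30 min preincubation with enzyme, 25 min cleavage at room temperature · Detection – AMC fluorescence from Ub-AMC cleavage, excitation 355 nm, emission 460 nm · Benchmarks – no-proteasome wells (full inhibition) and compound-free wells (no inhibition)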
IN multimer up – activates HIV-1 integrase multimerization in LEDGF counter-screen | AID 1053131 | TR-FRET HIV-1 integrase multimerization, biochemical | 2,000 tested, 17% active | shares compounds with LEDGF integ inh | activation, % at 7.7 µM; in the data active means activation above about 8.9%
TR-FRET interf – optically interferes with TR-FRET readout in LEDGF counter-screen; shares compounds with LEDGF integ inh; TR-FRET optical interference counterscreen, HIV-1 IN multimerization; inhibition, % at 7.7 µM; 2,000 tested, under 10 active; AID 1053135;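 active means inhibition above the mean over all tested compounds plus 3 SD, which no compound reached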;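 further: 0% = integrase with antibodies and DMSO and 100% = antibodies without integrase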
LEDGF integ conf – LEDGF/p75-dependent HIV-1 integration inhibition, confirmation. inhibition, % at 3.7 µM. 2,000 tested, 36% active. shares compounds with LEDGF integ inh. TR-FRET LEDGF/p75-dependent HIV-1 integration, biochemical; in the data active means inhibition above about 14%
An asterisk follows results filed as active; · = no result shown.

SMILES	TDP2 absorb	LEDGF integ inh	NSD2 inh	Casp6 inh	UCH37 DUB inh	IN multimer up	TR-FRET interf	LEDGF integ conf
N=C1c2ccccc2CN1NC(=O)c1cccc(S(=O)(=O)N2CCCC2)c1	16	89*	-2	2	1	-1	6	-4
COc1ccc(-c2oc(N=CN3CCCC3)c(C#N)c2-c2ccc(OC)cc2)cc1	·	·	·	·	5	·	·	·
C[C@@H]1NC(=O)c2cc([N+](=O)[O-])cc(I)c2NCC[C@@H](C(N)=O)NC(=O)[C@H](CC(N)=O)NC1=O	·	·	·	·	4	·	·	·
N#C/C(=C\c1ccc(N2CCOCC2)o1)C(=O)NCCc1ccccc1	-14	0	0	6	10	·	·	·
COc1ccc(CC(=O)NCCC(C)C)cc1S(=O)(=O)N1CCOCC1	6	89*	-8	-1	2	-3	14	-2
CC(CC(=O)Nc1cccc(Br)c1)=NNC(=O)c1ccc(O)cc1O	·	·	·	·	2	·	·	·
C=C(C)C(=O)Nc1cccc(C2=NOC3(C2)C[C@@H](C(N)=O)N(C(=O)/C=C/C=C/C)C3)c1 (some centres not stated)	7	18*	·	51*	1	41*	-205	19*
COc1ccc(C=Nn2cnc3c(sc(=S)n3-c3ccccc3)c2=O)cc1	·	·	·	·	3	·	·	·
O=C(CCCN1C(=O)/C(=C\c2ccccc2)SC1=S)N1CCOCC1	-9	-1	7	2	8	·	·	·
COc1cccc2c1C(=O)c1c(O)c3c(c(O)c1C2=O)CC(O)(C(C)=O)CC3OC1CC(N(C)C)C(O)C(C)O1 (configuration not stated)	-6	14*	28	-14	·	3	-16	32*
CC(C)NC(=O)N(C)C[C@H]1Oc2c(NS(=O)(=O)c3ccccc3)cccc2C(=O)N([C@H](C)CO)C[C@@H]1C	7	35*	·	-1	2	1	-4	1
O=CN/C=C/c1cc(O)ccc1O	6	24*	·	70*	-19	18*	-91	7
COc1ccc(N(C(C)C(=O)N/N=C/c2cccnc2)S(C)(=O)=O)cc1 (configuration not stated)	9	35*	-2	0	·	0	-1	2
Cc1ccsc1C=NNC(=O)c1ccc([N+](=O)[O-])cc1	·	·	·	·	2	·	·	·
CC(NS(=O)(=O)c1ccc(Br)cc1F)[C@H](O)c1ccccc1 (some centres not stated)	5	15*	·	2	·	2	-8	-3
Oc1c(Br)cc(Cl)cc1C=Nc1ccc(N2CCOCC2)cc1	19	19*	3	2	1	2	-8	25*
O=[N+]([O-])c1cc(S(=O)(=O)N2CCCC2)ccc1NN=Cc1cccs1	·	·	·	·	6	·	·	·
COc1ccc(N2CC(C(=O)Nc3nccs3)CC2=O)cc1 (configuration not stated)	-5	-2	-3	·	4	·	·	·
CCOC(=S)NC(=NS(C)(=O)=O)c1ccccc1	·	·	·	·	2	·	·	·
Cc1ccc(/C=C2\CCOC2=O)cc1	-6	-7	-1	-1	4	·	·	·
Oc1ccc(NCc2cccc(OCc3ccccc3)c2)cc1	8	16*	13	5	-2	8.9*	-45	41*
O=C(NNC(=O)C1CCN(S(=O)(=O)c2ccc(Cl)cc2)CC1)c1ccc(Cl)cc1	4	84*	-1	·	3	0	2	6
COC(=O)CCC(=O)OC1(C)C(=O)C=C2C=C3CCCN3C=C2C1=O (configuration not stated)	8	8	·	·	7	·	·	·
O=C1C2C(C(=O)N1/N=C/c1cc([N+](=O)[O-])ccc1O)C1C=CC2C12CC2 (configuration not stated)	0	1	2	5	·	·	·	·
CS(=O)(=O)C1=NSC2=NC(=O)/C(=C\c3ccc(-c4ccccc4)o3)C(=N)N21	·	·	·	·	10	·	·	·
SMILES	TDP2 absorb	LEDGF integ inh	NSD2 inh	Casp6 inh	UCH37 DUB inh	IN multimer up	TR-FRET interf	LEDGF integ conf
Nc1nonc1-c1nc2ccccc2n1CC(=O)NN=Cc1ccc(-c2cccc(C(=O)O)c2)o1	·	·	·	·	-6	·	·	·
CC(C(=O)Nc1cccc([N+](=O)[O-])c1)n1nnc2ccccc21 (configuration not stated)	2	82*	1	·	2	-2	6	-12
COc1ccc(Br)cc1C(=O)Nc1ccc(C(=O)O)cc1	4	7	8	1	1	·	·	·
N#CC1=C(N)n2c(s/c(=C\c3cccs3)c2=O)=C(C#N)C1c1cccs1 (configuration not stated)	-7	11	·	·	·	·	·	·
COc1cccc(=O)c2c(C)n(CC(=O)c3ccccc3)c(C)c12	-1	51*	0	-3	2	4	-15	7
Cc1ccc(C(=O)OCC(=O)N2CCOCC2)cc1	2	-3	19	2	3	·	·	·
O=C(CCc1ccc(O)c(O)c1)NN=Cc1ccc2c(c1)OCO2	·	·	·	·	1	·	·	·
CCNc1nc(NC(C)C)nc(N(C#N)CC(=O)OC)n1	3	18*	0	-2	2	-1	4	2
O=C(COc1ccccc1/C=C1\SC(=O)NC1=O)Nc1ccccc1	7	2	4	7	0	·	·	·
CC(=O)c1ccc(Nc2ccc([N+](=O)[O-])c3nonc23)cc1	5	8	10	2	8	·	·	·
O=C(CCN1CCCCC1)NN=Cc1ccc(Br)cc1	·	·	·	·	3	·	·	·
CCOc1ccc(-c2c(C(=O)NN=Cc3ccccc3)nnn2-c2nonc2N)cc1	·	·	·	·	2	·	·	·
CC(=O)c1ccc(NC(=O)c2noc3c2CCC3)cc1	-4	0	2	32	1	·	·	·
O=c1cc(-c2ccc(O)c(O)c2)oc2cc(O)cc(O)c12	-6	42*	·	12	1	15*	-78	88*
CC(=C\c1ccccc1)/C=C1/SC(=S)N(C(C(=O)O)C(C)C)C1=O (configuration not stated)	-10	4	17	4	5	·	·	·
O=C(NN=C1CCSc2ccc(F)cc21)c1cccnc1	·	·	·	·	-2	·	·	·
CCNC(=O)c1ccccc1SCc1ccccc1	7	14*	-2	0	5	-2	6	-5
O=C1[C@@H]2Cc3c([nH]c4ccccc34)CN2C(=O)CN1CCCCCO	5	96*	7	1	3	0	-1	-5
CCC(=O)Nc1ncc2c(n1)CC(c1ccco1)CC2=O (configuration not stated)	-11	18*	0	·	-3	3	-11	-6
O=C(NN=Cc1ccc(CN(Cc2ccc(Cl)cc2)S(=O)(=O)c2ccccc2)o1)C(=O)Nc1ccc(F)cc1	·	·	·	·	-2	·	·	·
C=C(C)C(=O)Nc1cccc(C2=NOC3(C2)C[C@@H](C(N)=O)N(C(=O)/C(C)=C/C)C3)c1 (some centres not stated)	5	39*	·	63*	0	57*	-285	52*
O=C(NN1C(=O)/C(=C/c2ccc(O)c(O)c2)SC1=S)c1ccccc1	-4	30*	·	45*	·	12*	-42	54*
Nc1n[nH]c(CCCO)n1	6	25*	0	·	2	-1	3	-4
